LEDGF integ inh = blocks HIV-1 LEDGF/p75-dependent DNA integration; inhibition, % at 3.7 µM; TR-FRET IN-LEDGF/p75 DNA integration, Eu/Cy5; hit rate 0.64% among 370,000;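 active = inhibition above the screen-wide mean plus 3 SD, cut at about 13% in these data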;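 note: signal is the Cy5 over europium emission ratio at 671 and 618 nm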
MBD2 DNA inh = inhibitors of human MBD2 binding to methylated oligonucleotide | Q9UBB5 | TR-FRET | inhibition, % at 4.4 µM | hit rate 0.31% among 370,000; in the data active = inhibition above about 13%
UHRF1 binding = blocks human UHRF1 binding to methylated DNA; Q96T88; UHRF1 binding to methylated oligo, TR-FRET; inhibition, % at 4.4 µM; hit rate 0.75% among 370,000; AID 687016;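 note: UHRF1 SRA domain binding a hemimethylated CpG hairpin DNA probe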
Target sequence (Q96T88 whole entry, looked up, the tested form may be a part): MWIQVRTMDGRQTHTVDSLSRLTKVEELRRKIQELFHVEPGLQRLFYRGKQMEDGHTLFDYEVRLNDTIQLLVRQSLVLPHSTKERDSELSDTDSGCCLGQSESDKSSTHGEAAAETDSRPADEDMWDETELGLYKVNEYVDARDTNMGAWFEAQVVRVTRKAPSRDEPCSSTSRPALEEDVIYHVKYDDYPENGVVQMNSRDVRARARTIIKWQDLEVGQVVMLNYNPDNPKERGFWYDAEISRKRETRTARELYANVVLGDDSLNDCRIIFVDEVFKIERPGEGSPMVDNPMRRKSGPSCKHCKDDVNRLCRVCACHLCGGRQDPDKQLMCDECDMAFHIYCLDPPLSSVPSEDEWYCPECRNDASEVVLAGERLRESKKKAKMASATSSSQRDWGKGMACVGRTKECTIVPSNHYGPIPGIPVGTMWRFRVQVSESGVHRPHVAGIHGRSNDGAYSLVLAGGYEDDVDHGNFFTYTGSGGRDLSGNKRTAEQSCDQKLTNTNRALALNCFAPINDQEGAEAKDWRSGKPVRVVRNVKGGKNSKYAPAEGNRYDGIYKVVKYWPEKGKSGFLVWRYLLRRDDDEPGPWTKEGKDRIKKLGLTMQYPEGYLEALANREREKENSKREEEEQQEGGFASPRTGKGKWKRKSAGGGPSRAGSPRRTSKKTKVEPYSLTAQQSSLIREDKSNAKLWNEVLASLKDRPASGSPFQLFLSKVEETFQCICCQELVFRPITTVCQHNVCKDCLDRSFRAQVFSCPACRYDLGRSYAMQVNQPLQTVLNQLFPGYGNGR
TDP2 inh = TDP2 (human) inhibition, absorbance primary screen | recombinant TDP2, T5PNP hydrolysis, p-nitrophenol absorbance 415 nm | inhibition, % at 12.8 µM | O95551 | hit rate 0.34% among 370,000;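 active = inhibition above the mean of all tested compounds plus 3 SD, set per campaign, cut at about 25% in these data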
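Evaluation: % inhibition relative to enzyme-containing and enzyme-free wells. Material: recombinant human TDP2. Benchmarks: enzyme-free and DMSO wells. Timing: enzyme reaction with compound for 2 h at 37 °C. Compound dosing: 12.8 µM only. Measured by: p-Nitrophenol epi absorbance. Reagent: T5PNP substrate at 5 mM, a TopII-DNA adduct mimic. Replication: single well per compound.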
UHRF1 ctr MBD2 = counter-screen for MBD2 inhibitors: human UHRF1 methylated DNA binding inhibitors; shares compounds with MBD2 DNA inh; UHRF1 binding to methylated oligonucleotide, TR-FRET; inhibition, % at 4.4 µM; hit rate 25% among 1,000; AID 720530;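 note: UHRF1 SRA domain binding a labeled hemimethylated CpG hairpin DNA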
MBD2 confirm = confirmation of human MBD2-DBD methylated oligonucleotide binding inhibitors | inhibition, % at 4.4 µM | hit rate 26% among 1,000 | shares compounds with MBD2 DNA inh | TR-FRET MBD2-DBD binding to methylated oligonucleotide; in the data active = inhibition above about 14%
Each line names hits and unclear results; the compound was inactive in the other large screens (follow-up assays come after a bar, where shown); ! = repeats disagree. Sampled rows, rich in hits. Any-hit rate of the full collection: about 1.6%. Cut-off read from the data, not from the text of the source, unless noted: active = inhibition above about 21%; inactive = the rest.

O=C(O)C1=CCC=CC1C(=O)O (stereo not drawn)	MBD2 DNA inh 17, UHRF1 binding 39 | UHRF1 ctr MBD2 52 | MBD2 confirm 20
CS(=O)(=O)c1ccc(C(=O)Nc2nc(-c3ccco3)c(-c3ccco3)s2)cc1	LEDGF integ inh 89.0, MBD2 DNA inh 40.9, UHRF1 binding 88.3 | UHRF1 ctr MBD2 inactive | MBD2 confirm inactive
O=C(CCSc1nc(-c2ccco2)cc(C(F)(F)F)n1)NCc1ccccn1	MBD2 DNA inh 24 | UHRF1 ctr MBD2 inactive | MBD2 confirm inactive
CCOC(=O)c1ccc(COC(=O)c2ccc3c(c2)-c2ccccc2C3=O)cc1	none
COc1ccc(CNC(=O)[C@@H]2CC=C[C@@H]3CCN(C4CCCCC4)C(=O)[C@@H]32)cc1	none
Cc1ccc(S(=O)(=O)N2CCN(C(=O)c3cccc(-n4cccc4)c3)CC2)cc1	none
CCC[C@H]1[C@@H](OC(=O)NCc2cccnc2)CC[C@@]23CCCN2C(=O)CCC[C@@H]13	none
COc1cc(/C=C(\C#N)C(=O)NCC2CCCO2)c([N+](=O)[O-])cc1OC (stereo not drawn)	MBD2 DNA inh 13.9, UHRF1 binding 20.8 | UHRF1 ctr MBD2 inactive | MBD2 confirm inactive
COc1ccc(C(=O)NCC2(c3ccccc3)CCOCC2)cc1[N+](=O)[O-]	none
CCOC(=O)c1c(C)n(-c2ccc(C)cc2)c2c(C(C(C)=O)C(=O)O)c(Br)c(O)c(O)c12 (stereo not drawn)	none
CCCC1CCC2(CC1)CCC2OC(=S)Nc1ccccc1Cl (stereo not drawn)	none
C[C@@H]1CN([C@@H](C)CO)C(=O)CCCn2cc(nn2)CO[C@H]1CN(C)C(=O)C1CC1	MBD2 DNA inh 13.4 | UHRF1 ctr MBD2 inactive | MBD2 confirm inactive
COc1ccc(N2C(=O)c3n[nH]c(C)c3C2c2cccc(C(F)(F)F)c2)cc1 (stereo not drawn)	none
COc1ccc(Cc2nnc(NC(=O)Nc3cccc(OC)c3)s2)cc1	none
COc1ccc2c(c1OC)c(=O)n1c3ccc(OC(C)C(=O)NCCN4CCOCC4)cc3c3ccnc2c31 (stereo not drawn)	MBD2 DNA inh 36, UHRF1 binding 43 | UHRF1 ctr MBD2 52 | MBD2 confirm 50
Cc1ccc(-c2ccc(CCC(=O)O)n2Cc2ccco2)cc1	MBD2 DNA inh 88 | UHRF1 ctr MBD2 inactive | MBD2 confirm inactive
C[C@@H]1COc2cccc(N3CCSCC3)c2S(=O)(=O)N1C	none
COc1cccc(NC(=O)Nc2nnc(Cc3ccc(F)cc3)s2)c1	MBD2 DNA inh 34 | UHRF1 ctr MBD2 inactive | MBD2 confirm inactive
NC(=O)C1=C[C@@H](c2csc3ccccc23)C[C@@H](OCCCCO)O1	MBD2 DNA inh 15 | UHRF1 ctr MBD2 inactive | MBD2 confirm inactive
CCOC(=O)c1c(-c2ccccc2)csc1N1C(=O)Nc2ccccc2N1O	none
COc1ccc(NC(=O)[C@@H]2CC=C[C@@H]3CCN(C4CCCCC4)C(=O)[C@@H]32)cc1	MBD2 DNA inh 64 | UHRF1 ctr MBD2 inactive | MBD2 confirm inactive
Cc1ccc(-n2nc(C)cc2NC(=O)c2ccc(C)s2)cc1	MBD2 DNA inh 34 | UHRF1 ctr MBD2 inactive | MBD2 confirm inactive
O=C(Cn1cc(COc2ccccc2C(F)(F)F)nn1)c1ccc(O)cc1	MBD2 DNA inh 15, UHRF1 binding 22 | UHRF1 ctr MBD2 inactive | MBD2 confirm inactive
CC1=C(C(=O)N(C)C)CC(CC(=O)NC(c2ccccc2)c2ccccc2)C(=O)N1Cc1ccc(F)cc1 (stereo not drawn)	MBD2 DNA inh 13.5, UHRF1 binding 23.7 | UHRF1 ctr MBD2 inactive | MBD2 confirm inactive
CN(C)CCNC(=O)c1cccc2[nH]c(-c3ccncc3)nc12	MBD2 DNA inh 13 | UHRF1 ctr MBD2 inactive | MBD2 confirm 20
CCC(C)NC(=O)CSc1nc2ccccc2c(=O)n1CCCN1CCCCC1 (stereo not drawn)	MBD2 DNA inh 13.8 | UHRF1 ctr MBD2 inactive | MBD2 confirm inactive
O=C(Cc1cccs1)N(Cc1cccs1)C1(C(=O)NC2CCCC2)CCCCC1	MBD2 DNA inh 13, UHRF1 binding 24 | UHRF1 ctr MBD2 inactive | MBD2 confirm inactive
COc1ccccc1/C=C/C(=O)NNC(=O)c1cc(C)oc1C	none
O=C(CSc1nnc(-c2cccnc2)n1C1CCCCC1)NC1CCCCCC1	none
Cc1c2cnn(CC(=O)Nc3c(F)c(F)cc(F)c3F)c(=O)c2c(C)n1Cc1ccccc1F	MBD2 DNA inh 14 | UHRF1 ctr MBD2 inactive | MBD2 confirm 29
O=C(CN1CCOCC1)NCCC12CC3CC(CC(C3)C1)C2	MBD2 DNA inh 14 | UHRF1 ctr MBD2 inactive | MBD2 confirm inactive
Cc1ccc(C(=O)N2CCN(C(=O)CN3CCOCC3)C2)cc1	MBD2 DNA inh 13.9 | UHRF1 ctr MBD2 inactive | MBD2 confirm inactive
COc1ccc(C(=O)NCCN(C)C)c2nc3ccccc3cc12	MBD2 DNA inh 36 | UHRF1 ctr MBD2 inactive | MBD2 confirm 70
Cc1ccccc1NC(=O)N1CCC(NC(=O)C2CCCCC2)CC1	MBD2 DNA inh 14 | UHRF1 ctr MBD2 inactive | MBD2 confirm inactive
O=[N+]([O-])c1cnc2ccccc2c1Sc1ccccc1	none
COC(=O)[C@]12C[C@H](CC(=O)N3CCSCC3)C(=O)N(Cc3ccc(Cl)cc3Cl)C1=C[C@H](COCc1ccccc1)O[C@@H]2C	none
CC(COc1ccc([N+](=O)[O-])cc1Cl)CN1CCC(C(O)(c2ccccc2)c2ccccc2)CC1 (stereo not drawn)	none
Nc1[nH]c(C(=O)c2ccccc2)c(-c2ccc(Cl)cc2)c1C(=O)c1c[nH]c2ccc(Br)cc12	none
COc1cccc(NC(=S)N(CCc2c(C)[nH]c3ccc(C)cc23)Cc2cccs2)c1	none
CC(CC(=O)O)CC(=O)Nc1cc(C(F)(F)F)cc(C(F)(F)F)c1 (stereo not drawn)	none
Oc1ccc(-c2nnc(-c3ccc(O)cc3)nn2)cc1	none
COC(=O)c1ccc(OC)c(CSc2nnc(COc3ccc(Cl)cc3)o2)c1	MBD2 DNA inh 14 | UHRF1 ctr MBD2 inactive | MBD2 confirm inactive
Cc1ccc(C(Nc2ccccc2)c2ccc3ccc(C)nc3c2O)c(C)c1 (stereo not drawn)	none
Cc1nnc(SCC(=O)Nc2ccc(N(C)C)cc2)n(N)c1=O	MBD2 DNA inh 13 | UHRF1 ctr MBD2 inactive | MBD2 confirm inactive
O=C(NCC(c1ccccc1)c1ccccc1)[C@H](Cc1c[nH]c2ccccc12)NC1(C(=O)NC2CCCCC2)CCC1	none
CC1(C)S[C@@H]2[C@H](NC(=O)[C@H](N)c3ccccc3)C(=O)N2[C@H]1C(=O)O	LEDGF integ inh 52!, MBD2 DNA inh 47!, UHRF1 binding 81! | UHRF1 ctr MBD2 77 | MBD2 confirm 31
COc1ccc2nc(C)cc(Nc3ccc(N4CCN(C)CC4)cc3)c2c1	MBD2 DNA inh 56.4, UHRF1 binding 54.2 | UHRF1 ctr MBD2 48.9 | MBD2 confirm 51.4
Cc1nc2scc(C)n2c(=O)c1S(=O)(=O)Nc1ccc(F)cc1	none
CSc1nc2ccccc2n1Cc1cccc([N+](=O)[O-])c1	MBD2 DNA inh 16.2 | UHRF1 ctr MBD2 inactive | MBD2 confirm inactive
COc1ccc(N2CCN(C(=O)CNC(=O)Cn3cnc4sc(C)c(C)c4c3=O)CC2)cc1	MBD2 DNA inh 86 | UHRF1 ctr MBD2 inactive | MBD2 confirm inactive

High-throughput results deposited in PubChem by The Scripps Research Institute Molecular Screening Center.
